Data taken from ChEMBL document CHEMBL4715693, “Synthesis and antiviral properties of novel indole-based thiosemicarbazides and 4-thiazolidinones” (Bioorg Med Chem, 2016).
Values after ≈ are worked out from the molar mass of the structure shown.

Columns and labels:
[1] = system: Vesicular stomatitis virus; assay: Antiviral activity against Vesicular stomatitis virus infected in human HeLa cells assessed as reduction in virus-induced cytopathic effect incubated for 3 to 6 days by light microscopic analysis; format: functional, organism-based
In short: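 CPE reduction assay: virus and serial compound dilutions added together to subconfluent HeLa (vesicular stomatitis, Coxsackie B4, respiratory syncytial) or Vero (Coxsackie B4, Sindbis, Punta Toro) cultures. Incubated 3–6 days at 37 °C. Mean ± SEM of three independent tests.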

Coxsackievirus B4 [2] = assay: Antiviral activity against Human coxsackievirus B4 infected in human HeLa cells assessed as reduction in virus-induced cytopathic effect incubated for 3 to 6 days by light microscopic analysis; format: functional, organism-based; conditions: Enterovirus B
In short: (§1)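 CPE reduction assay: virus and serial compound dilutions added together to subconfluent HeLa (vesicular stomatitis, Coxsackie B4, respiratory syncytial) or Vero (Coxsackie B4, Sindbis, Punta Toro) cultures. Incubated 3–6 days at 37 °C. […] Mean ± SEM of three independent tests.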

[3] = system: Respiratory syncytial virus; assay: Antiviral activity against Respiratory syncytial virus infected in human HeLa cells assessed as reduction in virus-induced cytopathic effect incubated for 3 to 6 days by light microscopic analysis; format: functional, organism-based; in short: as §1
[4] = Cytotoxicity against human HeLa cells assessed as changes in cell morphology incubated for 3 to 6 days by light microscopic analysis; format: cell-based; conditions: time 3-6 day
In short: (§2)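 Uninfected subconfluent cells (Vero or HeLa, as named) exposed to serial compound dilutions in parallel with the CPE assays, 37 °C, 3–6 days. Cell morphology examined by light microscopy; MCC = minimal concentration causing microscopically detectable changes in morphology.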

[5] = Selectivity index, ratio of MCC for human HeLa cells to EC50 for Human coxsackievirus B4 infected in human HeLa cells; format: toxicity, cell-based
In short: (§3)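 HeLa cells infected concurrently with addition of serial compound dilutions, 3–6 days at 37 °C. CPE inhibition scored microscopically for EC50; MCC from minimal alteration of cell morphology by microscopy; index = MCC divided by EC50.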

Human respirovirus 3 = assay: Antiviral activity against Human parainfluenza virus 3 infected in African green monkey Vero cells assessed as reduction in virus-induced cytopathic effect incubated for 3 to 6 days by light microscopic analysis; format: functional, organism-based; conditions: Human respirovirus 3, Vero
[6] = system: Mammalian orthoreovirus 1; assay: Antiviral activity against Mammalian orthoreovirus 1 infected in African green monkey Vero cells assessed as reduction in virus-induced cytopathic effect incubated for 3 to 6 days by light microscopic analysis; format: functional, organism-based; conditions: Mammalian orthoreovirus 1, Vero
Sindbis virus = assay: Antiviral activity against Sindbis virus infected in African green monkey Vero cells assessed as reduction in virus-induced cytopathic effect incubated for 3 to 6 days by light microscopic analysis; format: functional, organism-based; in short: as §1
Coxsackievirus B4 [7] = assay: Antiviral activity against Human coxsackievirus B4 infected in African green monkey Vero cells assessed as reduction in virus-induced cytopathic effect incubated for 3 to 6 days by light microscopic analysis; format: functional, organism-based; conditions: Enterovirus B; in short: as §1
Punta Toro virus = assay: Antiviral activity against Punta Toro virus infected in African green monkey Vero cells assessed as reduction in virus-induced cytopathic effect incubated for 3 to 6 days by light microscopic analysis; format: functional, organism-based; in short: as §1
[8] = Cytotoxicity against African green monkey Vero cells assessed as changes in cell morphology incubated for 3 to 6 days by light microscopy; format: cell-based; conditions: chlorocebus sabaeus, time 3-6 day; in short: as §2
[9] = Selectivity index, ratio of MCC for African green monkey Vero cells to EC50 for Human coxsackievirus B4 infected in African green monkey Vero cells; format: toxicity
Human alphaherpesvirus 1 = assay: Antiviral activity against Herpes simplex virus 1 infected in human HEL cells assessed as reduction in virus-induced cytopathic effect incubated for 3 to 6 days by light microscopic analysis; format: functional, cell-based; conditions: Human alphaherpesvirus 1, HEL
Human alphaherpesvirus 2 = assay: Antiviral activity against Herpes simplex virus 2 infected in human HEL cells assessed as reduction in virus-induced cytopathic effect incubated for 3 to 6 days by light microscopic analysis; format: functional, cell-based; conditions: Human alphaherpesvirus 2, HEL
Vaccinia virus = assay: Antiviral activity against Vaccinia virus infected in human HEL cells assessed as reduction in virus-induced cytopathic effect incubated for 3 to 6 days by light microscopic analysis; format: functional, organism-based; conditions: Orthopoxvirus vaccinia
[10] = system: Human immunodeficiency virus 1; assay: Antiviral activity against Human immunodeficiency virus 1 infected in human MT4 cells assessed as reduction in virus-induced cytopathic effect incubated for 3 to 6 days by light microscopic analysis; format: functional, organism-based; conditions: Human immunodeficiency virus 1, MT4
[11] = system: Human immunodeficiency virus 2; assay: Antiviral activity against Human immunodeficiency virus 2 infected in human MT4 cells assessed as reduction in virus-induced cytopathic effect incubated for 3 to 6 days by light microscopic analysis; format: functional, organism-based; conditions: Human immunodeficiency virus 2, MT4
Influenza A virus = assay: Antiviral activity against influenza A virus infected in dog MDCK cells assessed as reduction in virus-induced cytopathic effect incubated for 3 to 6 days by light microscopic analysis; format: functional, organism-based; conditions: Influenza A virus, MDCK
In short: (§4)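 MDCK cells, subconfluent, received influenza A or B virus together with serial compound dilutions. Incubated 3–6 days at 35 °C.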

Influenza B virus = assay: Antiviral activity against influenza B virus infected in dog MDCK cells assessed as reduction in virus-induced cytopathic effect incubated for 3 to 6 days by light microscopic analysis; format: functional, organism-based; in short: as §4
Feline coronavirus = assay: Antiviral activity against Feline coronavirus infected in cat CRFK cells assessed as reduction in virus-induced cytopathic effect incubated for 3 to 6 days by light microscopic analysis; format: functional, organism-based; conditions: Alphacoronavirus 1, CRFK
Felid alphaherpesvirus 1 = assay: Antiviral activity against Feline herpesvirus infected in cat CRFK cells assessed as reduction in virus-induced cytopathic effect incubated for 3 to 6 days by light microscopic analysis; format: functional, organism-based; conditions: Felid alphaherpesvirus 1, CRFK
[12] = Cytotoxicity against human HEL cells assessed as changes in cell morphology incubated for 3 to 6 days by light microscopy; format: cell-based; conditions: time 3-6 day
In short: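 Human embryonic lung fibroblasts incubated with serial compound dilutions alongside the antiviral assays, 37 °C, 3–6 days. Morphology inspected by light microscopy; minimal cytotoxic concentration taken as lowest concentration giving minimal morphological change.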

[13] = Cytotoxicity against dog MDCK cells assessed as changes in cell morphology incubated for 3 to 6 days by light microscopy; format: cell-based, Canis lupus familiaris; conditions: time 3-6 day
[14] = Cytotoxicity against cat CRFK cells assessed as reduction in cell viability incubated for 3 to 6 days by MTS assay; format: cell-based, Felis catus; conditions: crfk, time 3-6 day
In short: (§5)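 CRFK or MT4 cells were exposed to serial compound dilutions alongside the antiviral assays for 3–6 days at 37 °C.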

MT4 = assay: Cytotoxicity against human MT4 cells assessed as reduction in cell viability incubated for 3 to 6 days by MTS assay; format: cell-based; conditions: time 3-6 day; in short: as §5
[15] = Selectivity index, ratio of MCC for human HeLa cells to EC50 for Respiratory syncytial virus infected in human HeLa cells; format: toxicity, cell-based; in short: as §3
[16] = Selectivity index, ratio of MCC for African green monkey Vero cells to EC50 for Sindbis virus infected in African green monkey Vero cells; format: toxicity

Row | Compound | EC50 [1] [µg/mL] | EC50 (Coxsackievirus B4 [2]) [µg/mL] | EC50 [3] [µg/mL] | MCC [4] [µg/mL] | selectivity ratio [5] | EC50 (Human respirovirus 3) [µg/mL] | EC50 [6] [µg/mL] | EC50 (Coxsackievirus B4 [7]) [µg/mL] | EC50 (Punta Toro virus) [µg/mL] | selectivity ratio [9] | EC50 (Human alphaherpesvirus 1) [µg/mL] | EC50 (Human alphaherpesvirus 2) [µg/mL] | EC50 (Vaccinia virus) [µg/mL] | EC50 [10] [µg/mL] | EC50 [11] [µg/mL] | EC50 (Influenza A virus) [µg/mL] | EC50 (Influenza B virus) [µg/mL] | EC50 (Feline coronavirus) [µg/mL] | EC50 (Felid alphaherpesvirus 1) [µg/mL] | MCC [12] [µg/mL] | other results
1 | CNC(=S)NNC(=O)c1[nH]c2ccc(F)cc2c1-c1ccccc1 | > 100 | 2.1 (≈ 6.13 µM) | > 100 | 20 | 9 | > 100 | > 100 | 1.7 (≈ 4.96 µM) | > 100 | 12 | > 100 | > 100 | > 100 | > 100 | > 100 | > 100 | > 100 | > 100 | > 100 | 20 | EC50 (Sindbis virus): > 100 µg/mL; MCC [8]: 20 µg/mL; MCC [13]: 20 µg/mL; CC50 [14]: 7.5 µg/mL (≈ 21.9 µM); CC50 (MT4): 18 µg/mL (≈ 52.6 µM)
2 | CCNC(=S)NNC(=O)c1[nH]c2ccc(F)cc2c1-c1ccccc1 | > 100 | 0.87 (≈ 2.44 µM) | ≥ 4 | 20 | 23 | > 100 | > 100 | 0.4 (≈ 1.12 µM) | > 100 | 50 | > 100 | > 100 | > 100 | > 100 | > 100 | > 100 | > 100 | > 100 | > 100 | 20 | selectivity ratio [15]: ≥ 5; MCC [8]: 20 µg/mL; selectivity ratio [16]: 6; MCC [13]: 4 µg/mL; CC50 [14]: 2.9 µg/mL (≈ 8.14 µM); CC50 (MT4): 14 µg/mL (≈ 39.3 µM)
3 | C=CCNC(=S)NNC(=O)c1[nH]c2ccc(F)cc2c1-c1ccccc1 | > 100 | 1.5 (≈ 4.07 µM) | ≥ 4 | 20 | 13 | > 100 | > 100 | 2 (≈ 5.43 µM) | > 100 | 10 | > 100 | > 100 | > 100 | > 100 | > 100 | > 100 | > 100 | > 100 | > 100 | 20 | selectivity ratio [15]: ≥ 5; EC50 (Sindbis virus): ≥ 4 µg/mL; MCC [8]: 20 µg/mL; selectivity ratio [16]: ≥ 5; MCC [13]: 4 µg/mL; CC50 [14]: 8.6 µg/mL (≈ 23.3 µM)
4 | CCCNC(=S)NNC(=O)c1[nH]c2ccc(F)cc2c1-c1ccccc1 | > 100 | 1.1 (≈ 2.97 µM) | ≥ 2.3 | 20 | 18 | > 100 | > 100 | 1.8 (≈ 4.86 µM) | > 100 | 56 | > 100 | > 100 | > 100 | > 100 | > 100 | > 100 | > 100 | > 100 | > 100 | 20 | selectivity ratio [15]: ≥ 9; EC50 (Sindbis virus): 6.5 µg/mL (≈ 17.5 µM); selectivity ratio [16]: 15; MCC [13]: 0.8 µg/mL; CC50 [14]: 9.7 µg/mL (≈ 26.2 µM); CC50 (MT4): 11 µg/mL (≈ 29.7 µM)
